Data reported in ChEMBL document CHEMBL1221271, “6-Alkylquinolone-3-carboxylic acid tethered to macrolides synthesis and antimicrobial profile” (2010).
Values after ≈ are worked out from the molar mass of the structure shown.

Legend:
Assay type in all cases: functional
Staphylococcus aureus [1] = experiment: Antimicrobial activity against macrolide, licosamide streptogramin-resistant Staphylococcus aureus 90265/97 by broth microdilution method
In short: (§1)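 MIC determined by the standard broth microdilution method; values reported in mg/L. Reference macrolide antibiotics were tested alongside as comparators.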

Staphylococcus aureus [2] = experiment: Antimicrobial activity against Staphylococcus aureus ATCC 13709 by broth microdilution method; in short: as §1
Streptococcus pneumoniae [3] = experiment: Antimicrobial activity against Streptococcus pneumoniae SP030 by broth microdilution method
In short: (§2)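 Standard broth microdilution assay. Read-out is the minimum inhibitory concentration, reported in mg/L.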

Streptococcus pyogenes [4] = experiment: Antimicrobial activity against Streptococcus pyogenes 3565 by broth microdilution method; in short: as §2
Streptococcus pneumoniae [5] = experiment: Antimicrobial activity against Streptococcus pneumoniae 134 GR-M by broth microdilution method; in short: as §2
Streptococcus pyogenes [6] = experiment: Antimicrobial activity against Streptococcus pyogenes Finland 2 by broth microdilution method; in short: as §1
Streptococcus pneumoniae [7] = experiment: Antimicrobial activity against Streptococcus pneumoniae 58 spain by broth microdilution method; in short: as §2
Streptococcus pyogenes [8] = experiment: Antimicrobial activity against Streptococcus pyogenes 166 GR-Micro by broth microdilution method; in short: as §2
Haemophilus influenzae = experiment: Antimicrobial activity against Haemophilus influenzae ATCC 49247 by broth microdilution method; in short: as §2
Streptococcus pyogenes [9] = experiment: Antimicrobial activity against macrolide-resistant Streptococcus pyogenes Finland 2 by broth microdilution method; in short: as §1
Staphylococcus aureus [10] = experiment: Antimicrobial activity against efflux-mediated macrolide-resistant Staphylococcus aureus PK1 by broth microdilution method; in short: as §1

SMILES	MIC (Staphylococcus aureus [1])	MIC (Staphylococcus aureus [2])	MIC (Streptococcus pneumoniae [3])	MIC (Streptococcus pyogenes [4])	MIC (Streptococcus pneumoniae [5])	MIC (Streptococcus pyogenes [6])	MIC (Streptococcus pneumoniae [7])	MIC (Streptococcus pyogenes [8])	MIC (Haemophilus influenzae)	MIC (Streptococcus pyogenes [9])	MIC (Staphylococcus aureus [10])
CCOC(=O)CCCCCOCC#Cc1ccc2c(c1)c(=O)c(C(=O)OCC)cn2CC	> 64 µg/mL	> 64 µg/mL	16 µg/mL (≈ 36.2 µM)	8 µg/mL (≈ 18.1 µM)	64 µg/mL (≈ 145 µM)	> 64 µg/mL	64 µg/mL (≈ 145 µM)	> 64 µg/mL	> 64 µg/mL	> 64 µg/mL	> 64 µg/mL
CCn1cc(C(=O)O)c(=O)c2cc(C#CCOCCCCCC(=O)O)ccc21	> 64 µg/mL	> 64 µg/mL	> 64 µg/mL	> 64 µg/mL	> 64 µg/mL	> 64 µg/mL	> 64 µg/mL	> 64 µg/mL	> 64 µg/mL		> 64 µg/mL
CCOC(=O)CCCCOCC#Cc1ccc2c(c1)c(=O)c(C(=O)OCC)cn2CC	> 64 µg/mL	> 64 µg/mL	> 64 µg/mL	> 64 µg/mL	> 64 µg/mL	> 64 µg/mL	> 64 µg/mL	> 64 µg/mL	> 64 µg/mL		> 64 µg/mL
CCn1cc(C(=O)O)c(=O)c2cc(C#CCOCCCCC(=O)O)ccc21	> 64 µg/mL	> 64 µg/mL	1 µg/mL (≈ 2.69 µM)	1 µg/mL (≈ 2.69 µM)	> 64 µg/mL	16 µg/mL (≈ 43.1 µM)	2 µg/mL (≈ 5.39 µM)	> 64 µg/mL	> 64 µg/mL	16 µg/mL (≈ 43.1 µM)	> 64 µg/mL
CC[C@H]1OC(=O)[C@H](C)[C@@H](O[C@H]2C[C@@](C)(OC)[C@@H](OC(=O)CCCCCOCCCc3ccc4c(c3)c(=O)c(C(=O)O)cn4CC)[C@H](C)O2)[C@H](C)[C@@H](O[C@@H]2O[C@H](C)C[C@H](N(C)C)[C@H]2O)[C@](C)(O)C[C@@H](C)CN(C)[C@H](C)[C@@H](O)[C@]1(C)O	0.25 µg/mL (≈ 0.223 µM)	0.25 µg/mL (≈ 0.223 µM)	< 0.125 µg/mL	< 0.125 µg/mL	< 0.125 µg/mL	< 0.125 µg/mL	< 0.125 µg/mL	< 0.125 µg/mL	0.5 µg/mL (≈ 0.446 µM)		0.25 µg/mL (≈ 0.223 µM)
CC[C@H]1OC(=O)[C@H](C)[C@@H](O[C@H]2C[C@@](C)(OC)[C@@H](OC(=O)CCCCCOCCCc3ccc4c(c3)c(=O)c(C(=O)O)cn4CC)[C@H](C)O2)[C@H](C)[C@@H](O[C@@H]2O[C@H](C)C[C@H](N(C)C)[C@H]2O)[C@](C)(O)C[C@@H](C)CN(C)[C@H](C)[C@@H](OC)[C@]1(C)O	2 µg/mL (≈ 1.76 µM)	1 µg/mL (≈ 0.881 µM)	< 0.125 µg/mL	< 0.125 µg/mL	0.5 µg/mL (≈ 0.441 µM)	< 0.125 µg/mL	< 0.125 µg/mL	0.5 µg/mL (≈ 0.441 µM)	1 µg/mL (≈ 0.881 µM)		1 µg/mL (≈ 0.881 µM)
CC[C@H]1OC(=O)[C@H](C)[C@@H](O[C@H]2C[C@@](C)(OC)[C@@H](OC(=O)CCCCOCC#Cc3ccc4c(c3)c(=O)c(C(=O)O)cn4CC)[C@H](C)O2)[C@H](C)[C@@H](O[C@@H]2O[C@H](C)C[C@H](N(C)C)[C@H]2O)[C@](C)(O)C[C@@H](C)CN(C)[C@H](C)[C@@H](O)[C@]1(C)O	4 µg/mL (≈ 3.63 µM)	0.5 µg/mL (≈ 0.454 µM)	< 0.125 µg/mL	< 0.125 µg/mL	0.5 µg/mL (≈ 0.454 µM)	< 0.125 µg/mL	< 0.125 µg/mL	1 µg/mL (≈ 0.907 µM)	1 µg/mL (≈ 0.907 µM)		0.5 µg/mL (≈ 0.454 µM)
CC[C@H]1OC(=O)[C@H](C)[C@@H](O[C@H]2C[C@@](C)(OC)[C@@H](OC(=O)CCCCOCCCc3ccc4c(c3)c(=O)c(C(=O)O)cn4CC)[C@H](C)O2)[C@H](C)[C@@H](O[C@@H]2O[C@H](C)C[C@H](N(C)C)[C@H]2O)[C@](C)(O)C[C@@H](C)CN(C)[C@H](C)[C@@H](O)[C@]1(C)O	4 µg/mL (≈ 3.62 µM)	0.5 µg/mL (≈ 0.452 µM)	< 0.125 µg/mL	< 0.125 µg/mL	0.25 µg/mL (≈ 0.226 µM)	< 0.125 µg/mL	< 0.125 µg/mL	0.25 µg/mL (≈ 0.226 µM)	2 µg/mL (≈ 1.81 µM)		0.5 µg/mL (≈ 0.452 µM)
CC[C@H]1OC(=O)[C@H](C)[C@@H](O[C@H]2C[C@@](C)(OC)[C@@H](OC(=O)CCCCCOCC#Cc3ccc4c(c3)c(=O)c(C(=O)O)cn4CC)[C@H](C)O2)[C@H](C)[C@@H](O[C@@H]2O[C@H](C)C[C@H](N(C)C)[C@H]2O)[C@](C)(OC)C[C@@H](C)C(=O)[C@H](C)[C@@H](O)[C@]1(C)O	8 µg/mL (≈ 7.17 µM)	2 µg/mL (≈ 1.79 µM)	< 0.125 µg/mL	< 0.125 µg/mL	4 µg/mL (≈ 3.59 µM)	< 0.125 µg/mL	< 0.125 µg/mL	2 µg/mL (≈ 1.79 µM)	16 µg/mL (≈ 14.3 µM)		2 µg/mL (≈ 1.79 µM)
CC[C@H]1OC(=O)[C@H](C)[C@@H](O[C@H]2C[C@@](C)(OC)[C@@H](OC(=O)CCCCCOCCCc3ccc4c(c3)c(=O)c(C(=O)O)cn4CC)[C@H](C)O2)[C@H](C)[C@@H](O[C@@H]2O[C@H](C)C[C@H](N(C)C)[C@H]2O)[C@](C)(OC)C[C@@H](C)C(=O)[C@H](C)[C@@H](O)[C@]1(C)O	4 µg/mL (≈ 3.57 µM)	2 µg/mL (≈ 1.79 µM)	< 0.125 µg/mL	< 0.125 µg/mL	1 µg/mL (≈ 0.893 µM)	< 0.125 µg/mL	< 0.125 µg/mL	< 0.125 µg/mL	8 µg/mL (≈ 7.15 µM)		2 µg/mL (≈ 1.79 µM)
CC[C@H]1OC(=O)[C@H](C)[C@@H](O[C@H]2C[C@@](C)(OC)[C@@H](O)[C@H](C)O2)[C@H](C)[C@@H](O[C@@H]2O[C@H](C)C[C@H](N(C)C)[C@H]2O)[C@](C)(O)C[C@@H](C)CN(C)[C@H](C)[C@@H](O)[C@]1(C)O [AZITHROMYCIN]	> 64 µg/mL	0.5 µg/mL (≈ 0.668 µM)	< 0.125 µg/mL	< 0.125 µg/mL	> 64 µg/mL	16 µg/mL (≈ 21.4 µM)	> 64 µg/mL	> 64 µg/mL	1 µg/mL (≈ 1.34 µM)	16 µg/mL (≈ 21.4 µM)	> 64 µg/mL
CC[C@H]1OC(=O)[C@H](C)[C@@H](O[C@H]2C[C@@](C)(OC)[C@@H](O)[C@H](C)O2)[C@H](C)[C@@H](O[C@@H]2O[C@H](C)C[C@H](N(C)C)[C@H]2O)[C@](C)(OC)C[C@@H](C)C(=O)[C@H](C)[C@@H](O)[C@]1(C)O [CLARITHROMYCIN]	> 64 µg/mL	≤ 0.125 µg/mL	≤ 0.125 µg/mL	≤ 0.125 µg/mL	> 64 µg/mL	4 µg/mL (≈ 5.35 µM)	> 64 µg/mL	> 64 µg/mL	8 µg/mL (≈ 10.7 µM)	4 µg/mL (≈ 5.35 µM)	32 µg/mL (≈ 42.8 µM)
CC[C@H]1OC(=O)[C@H](C)C(=O)[C@H](C)[C@@H](O[C@@H]2O[C@H](C)C[C@H](N(C)C)[C@H]2O)[C@](C)(OC)C[C@@H](C)C(=O)[C@H](C)[C@H]2N(CCCCn3cnc(-c4cccnc4)c3)C(=O)O[C@]12C [TELITHROMYCIN]	< 0.125 µg/mL	0.25 µg/mL (≈ 0.308 µM)	< 0.125 µg/mL	< 0.125 µg/mL	0.25 µg/mL (≈ 0.308 µM)	0.5 µg/mL (≈ 0.616 µM)	0.25 µg/mL (≈ 0.308 µM)	16 µg/mL (≈ 19.7 µM)	1 µg/mL (≈ 1.23 µM)	0.5 µg/mL (≈ 0.616 µM)	0.125 µg/mL (≈ 0.154 µM)
